Measurements taken from PMC4539048 (Science translational medicine, 2015).
Converted amounts (≈) assume the structure as drawn. “And” between values parts separate entries of the source, which are not always exact repeats. Equal entries are not always repeated. Marks after values point to notes of the source that are not given here.

Key:
[1] = tested on: P. falciparum 3D7; assay: In vitro P. falciparum 3D7 growth inhibition; format: cell-based; settings: Plasmodium falciparum, 3D7, read-out: P. falciparum 3D7 growth inhibition EC50
How it was run: (§1)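 SYBR-green growth assay on P. falciparum 3D7 and drug-resistant lines, including chloroquine- and pyrimethamine-resistant parasites, cultured in RPMI-1640 with 0.5% Albumax-II. At least triplicate data per concentration. EC50 from the log(inhibitor) vs response variable-slope (four-parameter) fit by nonlinear least squares, reported with 95% confidence intervals of the fit.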

[2] = Cardiac safety by telemetry in conscious dogs; format: in vivo
[3] = tested on: P. falciparum early stage gametocytes stage III – IV; strain NF54; assay: Early stage gametocyte assay; format: cell-based
[4] = tested on: P. falciparum Dd2 and resistant clones; assay: microbe, parasite or virus in culture; format: cell-based; settings: Plasmodium falciparum, DD2|DSM265, read-out: DSM265 Dd2 EC50, Dd2/wt
[5] = Pharmacokinetics in mice; format: in vivo; settings: female, Swiss outbred, mouse, plasma
How it was run: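 Single-dose PK in female Swiss outbred mice or male beagle dogs, dosed IV and orally in a range of formulations. Blood was drawn into anticoagulant tubes and plasma separated by centrifugation. Compound was quantified by LC/MS, typically in 2–6 animals per study, with SD given where n>2.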

[6] = tested on: rabbit cardiac ventricular wedge; assay: Rabbit cardiac ventricular wedge assay
[7] = tested on: Caco-2 cell monolayers; assay: Caco-2 permeability; format: in vitro ADME
[8] = Caco-2 permeability; format: in vitro ADME; settings: human, Caco-2
[9] = molecular target: human ether-a-go-go related gene (hERG) K+ channel (Homo sapiens, UniProt Q12809); assay: hERG patch clamp assay; format: cell-based
[10] = molecular target: CYP2C19 (Homo sapiens, UniProt P33261); assay: Metabolism by individual human CYP enzymes; format: in vitro ADME; settings: CYP2C19 Supersomes
[11] = molecular target: rabbit DHODH (Oryctolagus cuniculus, UniProt G1SWF3); assay: DHODH inhibition, DCIP spectrophotometric assay; format: biochemical
[12] = Human pharmacokinetic prediction
[13] = 10-day repeat dose toxicity study in dogs; format: in vivo; settings: highest dose tested, Day 1
How it was run: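 Male beagle dogs were dosed orally every other day in the fed state over a 10-day repeat-dose exploratory (non-GLP) toxicology study. They were monitored daily for clinical signs, body weight and food consumption, with haematology, clinical chemistry and histopathology. Plasma toxicokinetics were taken on day 1 to give Cav, and full toxicokinetics were not collected after the final dose.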

[14] = tested on: P. falciparum Dd2; format: cell-based; settings: Dd2, 3xEC50
[15] = tested on: P. cynomolgi liver-stage parasites; assay: P. cynomolgi liver-stage model; format: cell-based
[16] = Chemical and physical stability; format: physicochemical
[17] = tested on: key CYP enzymes (not individually named); assay: CYP inhibition in human liver microsomes; format: in vitro ADME
How it was run: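 Inhibition of CYP isoforms was measured by a substrate-specific approach in human liver microsomes.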

[18] = Intravenous pharmacokinetics in monkeys and dogs; format: in vivo; settings: male (dogs), female (monkeys), macaque (monkeys), beagle (dogs), monkey, dog, plasma
How it was run: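 Male beagle dogs and female macaque monkeys received a single intravenous dose. Blood was collected into anticoagulant tubes and plasma was separated by centrifugation. Parent compound and metabolites were quantified by LC/MS. Typically 2–6 animals were used per study, with standard deviation given where n>2.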

[19] = molecular target: panel of 106 human receptors and ion channels; assay: Cerep panel of 106 human receptors and ion channels; format: binding
[20] = tested on: micronucleated polychromatic erythrocytes; assay: Oral bone marrow micronucleus test; format: in vivo; settings: male CD1 mice
[21] = tested on: P. falciparum parasites; assay: Drug combination, fixed-ratio isobologram method; format: cell-based; settings: artemisinin derivatives, OZ439, chloroquine, piperaquine, pyronaridine, mefloquine, lumefantrine, atovaquone, proguanil, P218, pyrimethamine
[22] = tested on: P. falciparum Pf3D7_0087/N9; assay: P. falciparum SCID mouse 4-day dosing efficacy model; format: in vivo
[23] = tested on: CYP enzymes; assay: CYP induction in human hepatocytes; format: in vitro ADME
[24] = tested on: P. yoelii DHODH; settings: cited from earlier work
[25] = tested on: panel of human kinases; assay: Panel of human kinases; format: biochemical; settings: University of Dundee
[26] = Protein binding in assay media; format: in vitro ADME; settings: 0.5% Albumax II in RPMI-1640
[27] = 7-day repeat dose toxicity study in mice; format: in vivo; settings: highest dose tested, Day 7
How it was run: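 Mice received the test compound orally once daily at 25–200 mg/kg/day for 7 days in an exploratory (non-GLP) toxicology study. They were monitored daily for clinical signs, body weight and food consumption, with haematology, clinical chemistry and histopathology. Plasma toxicokinetic parameters, including average concentration over the dosing interval, were derived on day 1 and day 7.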

[28] = tested on: 9 strains of P. falciparum; assay: In vitro blood-stage activity on 9 strains of P. falciparum; format: cell-based; settings: Plasmodium falciparum, read-out: EC50 range over all tested strains
How it was run: as §1

[29] = tested on: P. falciparum 3D7; assay: In vitro killing curves / 48 h growth assay, P. falciparum 3D7 blood stage; format: cell-based
[30] = molecular target: P. cynomolgi DHODH (Plasmodium cynomolgi, UniProt K6UE05); assay: DHODH inhibition, DCIP spectrophotometric assay; format: biochemical
[31] = molecular target: CYP2C8 (Homo sapiens, UniProt P10632); assay: Metabolism by individual human CYP enzymes; format: in vitro ADME; settings: CYP2C8 Supersomes
[32] = determined 24 h after the last dose

Chain of CYP2C19 (P33261 whole entry): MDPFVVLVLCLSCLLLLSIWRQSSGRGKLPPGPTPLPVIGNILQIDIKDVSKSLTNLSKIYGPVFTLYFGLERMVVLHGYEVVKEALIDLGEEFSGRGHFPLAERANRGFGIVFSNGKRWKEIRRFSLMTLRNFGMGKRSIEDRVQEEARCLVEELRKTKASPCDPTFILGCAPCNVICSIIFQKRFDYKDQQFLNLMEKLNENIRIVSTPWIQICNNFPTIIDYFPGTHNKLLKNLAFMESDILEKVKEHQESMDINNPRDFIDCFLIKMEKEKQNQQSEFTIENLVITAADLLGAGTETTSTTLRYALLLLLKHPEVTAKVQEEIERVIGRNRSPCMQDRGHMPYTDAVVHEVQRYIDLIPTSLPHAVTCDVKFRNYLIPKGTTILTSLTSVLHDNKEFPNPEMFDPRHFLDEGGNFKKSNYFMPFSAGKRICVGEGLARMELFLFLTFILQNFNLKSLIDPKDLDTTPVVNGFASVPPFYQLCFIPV
Chain of CYP2C8 (P10632 whole entry): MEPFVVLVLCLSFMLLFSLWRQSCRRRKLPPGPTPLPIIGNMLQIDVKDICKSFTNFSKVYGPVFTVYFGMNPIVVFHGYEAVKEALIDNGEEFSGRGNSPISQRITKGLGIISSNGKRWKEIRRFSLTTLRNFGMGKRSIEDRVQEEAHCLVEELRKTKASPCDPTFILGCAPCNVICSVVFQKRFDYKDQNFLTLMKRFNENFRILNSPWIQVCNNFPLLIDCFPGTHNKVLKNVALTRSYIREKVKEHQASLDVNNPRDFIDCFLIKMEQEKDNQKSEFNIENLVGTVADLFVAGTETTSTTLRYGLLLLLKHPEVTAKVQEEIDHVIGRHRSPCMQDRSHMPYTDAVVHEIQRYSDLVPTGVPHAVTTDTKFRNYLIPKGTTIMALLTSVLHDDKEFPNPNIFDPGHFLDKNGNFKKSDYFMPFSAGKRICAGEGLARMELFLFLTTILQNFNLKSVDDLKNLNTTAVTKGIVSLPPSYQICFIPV
Chain of human ether-a-go-go related gene (hERG) K+ channel (Q12809 whole entry): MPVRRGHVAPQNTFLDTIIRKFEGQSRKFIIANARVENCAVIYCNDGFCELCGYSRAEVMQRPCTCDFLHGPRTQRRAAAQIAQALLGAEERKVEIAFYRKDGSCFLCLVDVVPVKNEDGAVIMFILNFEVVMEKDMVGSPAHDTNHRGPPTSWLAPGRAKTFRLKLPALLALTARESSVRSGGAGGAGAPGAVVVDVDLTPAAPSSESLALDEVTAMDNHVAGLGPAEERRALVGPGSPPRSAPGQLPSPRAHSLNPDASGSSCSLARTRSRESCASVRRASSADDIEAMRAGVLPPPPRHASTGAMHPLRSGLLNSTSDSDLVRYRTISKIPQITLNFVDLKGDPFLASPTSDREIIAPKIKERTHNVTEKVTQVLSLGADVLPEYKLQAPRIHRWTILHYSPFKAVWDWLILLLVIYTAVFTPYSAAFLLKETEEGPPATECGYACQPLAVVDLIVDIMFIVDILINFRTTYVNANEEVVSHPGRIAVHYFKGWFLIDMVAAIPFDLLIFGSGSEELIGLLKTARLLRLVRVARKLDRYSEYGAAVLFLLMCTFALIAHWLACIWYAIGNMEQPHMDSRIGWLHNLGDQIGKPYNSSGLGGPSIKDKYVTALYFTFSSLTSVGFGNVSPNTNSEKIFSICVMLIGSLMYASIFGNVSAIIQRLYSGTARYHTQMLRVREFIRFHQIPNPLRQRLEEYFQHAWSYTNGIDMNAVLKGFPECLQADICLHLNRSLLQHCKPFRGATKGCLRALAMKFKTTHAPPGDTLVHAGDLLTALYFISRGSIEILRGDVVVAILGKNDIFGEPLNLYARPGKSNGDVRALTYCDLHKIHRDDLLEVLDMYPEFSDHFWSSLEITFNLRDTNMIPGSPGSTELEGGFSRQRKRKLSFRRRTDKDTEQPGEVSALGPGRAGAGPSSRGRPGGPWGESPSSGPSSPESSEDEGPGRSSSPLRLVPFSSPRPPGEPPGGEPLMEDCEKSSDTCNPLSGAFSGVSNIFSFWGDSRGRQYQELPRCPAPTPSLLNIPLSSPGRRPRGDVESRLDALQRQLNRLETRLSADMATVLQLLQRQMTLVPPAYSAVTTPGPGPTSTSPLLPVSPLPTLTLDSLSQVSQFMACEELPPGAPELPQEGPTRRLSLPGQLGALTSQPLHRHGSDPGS
Chain of rabbit DHODH (G1SWF3 1-395): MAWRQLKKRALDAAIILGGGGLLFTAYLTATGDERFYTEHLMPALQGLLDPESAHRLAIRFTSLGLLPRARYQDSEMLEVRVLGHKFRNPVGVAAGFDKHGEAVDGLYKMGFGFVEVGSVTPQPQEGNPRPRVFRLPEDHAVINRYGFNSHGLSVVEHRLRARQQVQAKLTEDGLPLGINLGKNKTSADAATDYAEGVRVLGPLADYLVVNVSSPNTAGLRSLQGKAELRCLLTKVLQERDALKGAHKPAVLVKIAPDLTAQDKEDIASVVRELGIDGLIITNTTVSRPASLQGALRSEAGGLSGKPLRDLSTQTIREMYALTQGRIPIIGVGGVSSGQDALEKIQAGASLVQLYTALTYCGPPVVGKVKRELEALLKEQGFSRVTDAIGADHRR

SMILES: Cc1cc(Nc2ccc(S(F)(F)(F)(F)F)cc2)n2nc(C(C)(F)F)nc2n1 [DSM265, 2-(1,1-difluoroethyl)-5-methyl-[N-[4-(pentafluorosulfanyl)phenyl]1,2,4]triazolo[1,5-a]pyrimidin-7-amine]
- EC50 [1]: 1.8 ng/mL (≈ 0.00433 µM)
- concentration at 24 h ([2]; dog, plasma, oral, 300 mg/kg): 1300 ng/mL
- ECGs ([2]; oral doses of 30 and 300 mg/kg): within normal limits
- EC50 ([3]; Plasmodium falciparum, NF54, read-out: EC50, early stage gametocytes stage III – IV): > 420 ng/mL
- EC50, early stage gametocytes stage III – IV ([3]; strain NF54): no activity
- EC50 [4]: 2.2 ng/mL (≈ 0.0053 µM)
- half-life [5]: 2 to 4 h
- QT and Tp-e interval ([6]; at 1 or 0.5 Hz): did not cause any significant prolongation
- Torsade de Pointes (TdP)-type arrhythmias ([6]; tested up to 5 μg/mL): no Torsade de Pointes (TdP)-type arrhythmias were observed
- BCS classification ([7]; from high permeability and low aqueous solubility): BCS Class II
- substrate for Pgp and BCRP ([7]; with verapamil and fumitremorgin C): not a substrate
- Papp A→B [8]: > 30 ×10⁻⁶ cm/s
- IC50 [9]: 1.59 to 6.98 µM
- extent of metabolism [10]: 0.039 μL/min/pmol CYP
- IC50 [11]: > 98.7 µM
- plasma MPC used for the human dose prediction [12]: 1 to 2 µg/mL
- average plasma concentration within a dosing interval (Cav) [13]: 16400 ng/mL
- MIR, range over two independent studies [14]: 2×10^5–2×10^7 parasites
- activity against small forms (non-dividing hypnozoite) [15]: poor activity
- EC50 ([15]; Plasmodium cynomolgi, read-out: EC50, liver-stage large form (multinucleated schizont)): 130 ng/mL (≈ 0.313 µM)
- stability of solutions subjected to simulated sunlight [16]: degradation
- chemical stability in the solid state ([16]; 30°/65% relative humidity for up to 24 months): chemically stable
- IC50 [17]: > 10000 ng/mL
- half-life [18]: 10 to 45 h
- IC50 values for the full panel [19]: > 4200 ng/mL
- micronucleated polychromatic erythrocytes [20]: no increase
- interaction with other antimalarials [21]: additive
- blood concentration 23 h after the last dose, estimate of the MPC ([22]; 13 mg/kg/day (6.4 mg/kg b.i.d.), oral, 4 days): 0.53 µg/mL
- SCID mouse in vivo MPC (plasma) ([22]; blood converted to plasma with blood to plasma ratio 0.5): 1.1 ^c μg/mL
- Unbound SCID mouse in vivo MPC (plasma) ([22]; corrected with fraction unbound 0.001): 0.0011 µg/mL
- ED90 [22, 32]: 1.5 mg/kg/12 h
- dose at the MPC [22, 32]: 6.4 mg/kg/12 h
- CYP induction [23]: did not induce CYP enzymes
- activity against P. yoelii DHODH [24]: poor activity
- activity against a panel of human kinases [25]: minimal activity
- Fraction unbound in assay media [26]: 0.17 ^b
- average plasma concentration within a dosing interval (Cav) [27]: 11700 ng/mL
- EC50 [28]: 1 to 4 ng/mL (≈ 0.00241 to 0.00963 µM)
- EC50 ([29]; Plasmodium falciparum, 3D7, 48 h, read-out: P. falciparum 3D7 in vitro growth assay EC50): 4.6 ng/mL (≈ 0.0111 µM)
- lag-phase prior to parasite killing ([29]; at 1xEC50): 96 h
- lag-phase prior to parasite killing ([29]; at 3xEC50 and above): 24 to 48 h
- Unbound in vitro MPC (kill assay) ([29]; corrected with fraction unbound in 0.5% Albumax II in RPMI-1640): 0.002 µg/mL and 0.0020 µg/mL
- P. falciparum 3D7 in vitro MPC (kill assay) ([29]; minimum parasiticidal concentration = 3xEC50): 0.014 μg/mL and 0.014 ^a μg/mL
- IC50 [30]: 0.012 µM
- extent of metabolism [31]: 0.032 μL/min/pmol CYP
